Assay results as given in ChEMBL document CHEMBL3526114, “Histone deacetylase inhibitors increase human arylamine N-acetyltransferase-1 expression in human tumor cells” (Drug Metab Dispos, 2011).

Experiments:
NATb promoter of NAT1 [1] = assay: Induction of Sp1 recruitment to NATb promoter in human HeLa cells at 0.5 uM after 24 hrs by luciferase reporter gene assay; assay type: cell-based; settings: read-out: FC
[2] = molecular target: T1, NAT1 (arylamine N-acetyltransferase 1) (Homo sapiens, UniProt P18440); assay: Increase in NAT1 enzyme activity in 100% confluent human HeLa cells at 0.5 uM using p-aminobenzoic acid substrate after 24 hrs by HPLC method relative to untreated control; assay type: ADME, cell-based; settings: probe p-aminobenzoic acid, read-out: FC
T1 sequence (P18440 whole entry): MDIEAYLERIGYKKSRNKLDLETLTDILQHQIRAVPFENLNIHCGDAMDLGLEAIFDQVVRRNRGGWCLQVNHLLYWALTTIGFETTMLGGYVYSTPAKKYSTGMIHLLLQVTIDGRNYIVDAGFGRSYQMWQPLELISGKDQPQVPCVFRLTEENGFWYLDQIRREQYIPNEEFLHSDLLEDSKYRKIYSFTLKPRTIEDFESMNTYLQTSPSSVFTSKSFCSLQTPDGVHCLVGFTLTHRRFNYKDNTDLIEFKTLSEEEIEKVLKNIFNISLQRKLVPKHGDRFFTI
How it was run: (§1)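 HeLa seeded at 2 × 10⁵, 4 × 10⁵ or 6 × 10⁵ cells/well in 6-well plates (40, 80, 100% confluence at treatment). Treated with 0.5 μM TSA or vehicle for 24 hr. Sonicated lysates in 20 mM Tris pH 7.4, 1 mM EDTA, 1 mM DTT. NAT1 activity measured by HPLC with p-aminobenzoic acid substrate. Mean ± SEM, n = 3; Student's t-test versus vehicle.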

NATb promoter of NAT1 [3] = assay: Induction of Sp1 (GC>TA) mutant recruitment to NATb promoter in human HeLa cells at 0.5 uM after 24 hrs by luciferase reporter gene assay; assay type: cell-based; settings: read-out: FC
HeLa [4] = assay: Increase in NATa promoter activity in human HeLa cells at 0.5 uM after 24 hrs by qPCR method; assay type: ADME, cell-based
HeLa [5] = assay: Increase in NATb promoter activity in human HeLa cells at 0.5 uM after 24 hrs by qPCR method; assay type: ADME, cell-based
How it was run: (§2)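 After 24 hr with 0.5 μM TSA or vehicle, HeLa NATb-derived NAT1 transcript quantified by qPCR. Cycling: 95°C 10 min, then 40 cycles (NATb) or 30 (β-actin) of 95°C 15 s, 50°C 20 s, 72°C. Single product checked by melt curve and gel. Normalised to β-actin; fold change by ΔΔCT. Mean ± SEM, n = 6; t-test.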

HeLa [6] = assay: Induction of acetylated histone H4 recruitment to NATb promoter in human HeLa cells at 0.5 uM after 6 hrs by ChIP assay
[7] = molecular target: T1, NAT1 (arylamine N-acetyltransferase 1); assay: Increase in NAT1 enzyme activity in human HeLa cells at 0.5 uM using p-aminobenzoic acid substrate after 24 hrs by HPLC method relative to untreated control; assay type: ADME, cell-based; settings: probe p-aminobenzoic acid, read-out: FC
How it was run: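 HeLa cultured in RPMI 1640 with 5% FBS and treated with 0.5 μM TSA or DMSO vehicle for 24 hr at 37°C. Cells washed with PBS and sonicated in 20 mM Tris pH 7.4, 1 mM EDTA, 1 mM DTT. Lysates assayed at once for NAT1 activity by HPLC with p-aminobenzoic acid substrate. Mean ± SEM, n = 3.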

HeLa [8] = assay: Induction of Sp1 recruitment to NATb promoter in human HeLa cells nuclear extracts at 0.5 uM after 24 hrs by EMSA method; assay type: cell-based
How it was run: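 Nuclear extracts from HeLa treated with 0.5 µM TSA or vehicle. 2 µg extract incubated with 1 × 10⁵ d.p.m. ³²P probe spanning the NATb Sp1 site, 30 min at room temperature, in binding buffer pH 7.9 with poly[d(I-C)]. Competition used 100-fold excess unlabelled wild-type or mutant probe; supershift used 2 µg Sp1 antibody. Run on 5% native PAGE at 4°C; phosphorimaging.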

HeLa [9] = assay: Effect on NAT1 mRNA stability in human HeLa cells assessed as slope of mRNA decay curve at 0.5 uM after 24 hrs in presence of transcription inhibitor actinomycin D by qPCR method (reference value: -0.78 +/- 0.09/hr)
NAT1 mRNA = assay: Increase in NAT1 mRNA expression in human HeLa cells at 0.5 uM after 24 hrs by qPCR method; assay type: ADME, cell-based; settings: read-out: FC; how it was run: as §2
HeLa [10] = assay: Induction of NATb Sp1 site in human HeLa cells at 0.5 uM after 24 hrs by luciferase reporter gene assay; assay type: cell-based
NATb promoter of NAT1 [11] = assay: Induction of NATb 3657 bp fragment upstream of exon 4 in human HeLa cells at 0.5 uM after 24 hrs by luciferase reporter gene assay; assay type: cell-based; settings: read-out: FC
How it was run: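 HeLa seeded at 1.5 × 10⁵ cells/well and left overnight, then transfected (Lipofectamine 2000) with 1 µg of a deletion series of NATb promoter–firefly luciferase constructs (length = bp upstream of exon 4). After 4 hr, 0.5 µM TSA or DMSO for 24 hr; passive lysis buffer; luciferase read-out. Mean ± SEM, n = 3; t-test.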

[12] = molecular target: T1, NAT1 (arylamine N-acetyltransferase 1); assay: Increase in NAT1 enzyme activity in 40% confluent human HeLa cells at 0.5 uM using p-aminobenzoic acid substrate after 24 hrs by HPLC method relative to untreated control; assay type: ADME, cell-based; settings: probe p-aminobenzoic acid, read-out: FC; how it was run: as §1
HeLa [13] = assay: Induction of Sp1 recruitment to NATb promoter in human HeLa cells at 0.5 uM after 6 hrs by ChIP assay

CC(/C=C/C(=O)NO)=C\[C@@H](C)C(=O)c1ccc(N(C)C)cc1 [TRICHOSTATIN]
fold induction at 24 h, 0.5 µM (NATb promoter of NAT1 [1]): 45
fold induction at 24 h, 0.5 µM [2]: < 1.5
fold induction at 24 h, 0.5 µM (NATb promoter of NAT1 [3]): < 5
Activity (HeLa [4]): Non-toxic
Activity (HeLa [5]): Toxic
Activity (HeLa [6]): Toxic
fold induction at 24 h, 0.5 µM [7]: 3.2
Activity (HeLa [8]): Toxic
Activity (HeLa [9]): -0.46 h⁻¹
fold induction at 24 h, 0.5 µM (NAT1 mRNA): 25
Activity (HeLa [10]): Toxic
fold induction at 24 h, 0.5 µM (NATb promoter of NAT1 [11]): 18
fold induction at 24 h, 0.5 µM [12]: 4.1
Activity (HeLa [13]): Toxic
